Results taken from ChEMBL document CHEMBL1153445, “Alkenyl substituted bicyclic nucleoside analogues retain nanomolar potency against Varicella Zoster Virus” (Bioorg Med Chem, 2009).

Legend:
[1] = tested on: Human alphaherpesvirus 3; assay: Antiviral activity against Varicella Zoster virus Oka infected in HEL cells assessed as reduction in viral plaque formation after 5 days; assay type: functional, organism-based; settings: Human alphaherpesvirus 3, Oka, 120 h
Method in brief: (§1)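 Confluent HEL cell monolayers infected with 20 PFU VZV per well; after 1–2 h adsorption, residual virus removed and cells incubated in MEM with 2% inactivated FCS, 1% L-glutamine, 0.3% sodium bicarbonate plus graded compound concentrations.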

[2] = Cytotoxicity against human HEL cells; assay type: cell-based; settings: for MCC: read-out: MIC
[3] = Inhibition of Varicella Zoster virus thymidine kinase-mediated [3H]thymidine phosphorylation; design: species or system Human alphaherpesvirus 3
[4] = tested on: Human alphaherpesvirus 3; assay: Antiviral activity against Varicella Zoster virus YS infected in HEL cells assessed as reduction in viral plaque formation after 5 days; assay type: functional, organism-based; settings: Human alphaherpesvirus 3, YS, 120 h; method in brief: as §1

| Compound | EC50 [1] | IC50 [3] | EC50 [4] | CC50 [2] | MCC [2] |
| --- | --- | --- | --- | --- | --- |
| CCCCCc1ccc(-c2cc3cn([C@H]4C[C@H](O)[C@@H](CO)O4)c(=O)nc3o2)cc1 [CF1743] |  |  |  |  | ≥ 50 µM |
| CC/C=C/c1ccccc1-c1cc2cn([C@H]3C[C@H](O)[C@@H](CO)O3)c(=O)nc2o1 | 33 µM | 3.8 µM |  | 102 µM | 400 µM |
| CCCCc1ccc(-c2cc3cn([C@H]4C[C@H](O)[C@@H](CO)O4)c(=O)nc3o2)cc1 |  |  |  |  | ≥ 50 µM |
| CCCc1ccc(-c2cc3cn([C@H]4C[C@H](O)[C@@H](CO)O4)c(=O)nc3o2)cc1 |  |  |  |  | ≥ 50 µM |
| C/C=C/c1cccc(-c2cc3cn([C@H]4C[C@H](O)[C@@H](CO)O4)c(=O)nc3o2)c1 | 13 µM | 2.6 µM | 58 µM | > 200 µM | > 200 µM |

Now from value to molecule, other results behind:

| EC50 [1] | IC50 [3] | EC50 [4] | Compound | CC50 [2] | MCC [2] |
| --- | --- | --- | --- | --- | --- |
| 8.4 µM | 119 µM |  | CCC/C=C/c1ccccc1-c1cc2cn([C@H]3C[C@H](O)[C@@H](CO)O3)c(=O)nc2o1 | 41 µM | 80 µM |
| 0.0003 µM | 2.3 µM | 0.0008 µM | CCC/C=C/c1ccc(-c2cc3cn([C@H]4C[C@H](O)[C@@H](CO)O4)c(=O)nc3o2)cc1 | > 200 µM | > 5 µM |
| 0.0006 µM | 2.4 µM | 0.007 µM | CC/C=C/c1ccc(-c2cc3cn([C@H]4C[C@H](O)[C@@H](CO)O4)c(=O)nc3o2)cc1 | > 200 µM | ≥ 5 µM |
| 1.9 µM | 23 µM | 2.3 µM | CC/C=C/c1cccc(-c2cc3cn([C@H]4C[C@H](O)[C@@H](CO)O4)c(=O)nc3o2)c1 | 68 µM | ≥ 20 µM |
| 12 µM | 0.31 µM |  | C/C=C/c1ccccc1-c1cc2cn([C@H]3C[C@H](O)[C@@H](CO)O3)c(=O)nc2o1 | 103 µM | 400 µM |
| 0.004 µM | 1.9 µM | 0.004 µM | C/C=C/c1ccc(-c2cc3cn([C@H]4C[C@H](O)[C@@H](CO)O4)c(=O)nc3o2)cc1 | > 200 µM | ≥ 50 µM |
| 1.1 µM | 397 µM | 1.3 µM | CCC/C=C/c1cccc(-c2cc3cn([C@H]4C[C@H](O)[C@@H](CO)O4)c(=O)nc3o2)c1 | > 200 µM | ≥ 200 µM |
